# How the values were obtained:
# Conditions in all cases: stereoisomer not certain
# UniProt Q8VGL0 = molecular target: T1, UniProt Q8VGL0
# T1 sequence (whole entry): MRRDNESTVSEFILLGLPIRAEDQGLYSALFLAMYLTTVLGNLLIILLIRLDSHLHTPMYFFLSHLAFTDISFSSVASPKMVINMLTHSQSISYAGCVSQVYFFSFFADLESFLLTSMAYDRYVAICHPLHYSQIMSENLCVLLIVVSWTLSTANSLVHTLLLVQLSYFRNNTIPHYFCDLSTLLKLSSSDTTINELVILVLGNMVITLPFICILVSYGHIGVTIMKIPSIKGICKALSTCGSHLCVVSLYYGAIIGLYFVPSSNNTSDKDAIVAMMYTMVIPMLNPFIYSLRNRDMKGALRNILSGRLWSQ
# Procedure, shortened: (§1)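 Whether a receptor–molecule pair is responsive (active) rests on the original authors' judgment that its measured signal was statistically different from baseline. Pairs without that judgment are non-responsive (inactive). Sources used varied assay methods, commonly transient luciferase assays in mammalian cell lines.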
# UniProt Q8VGU3 = molecular target: T2, UniProt Q8VGU3
# T2 sequence (whole entry): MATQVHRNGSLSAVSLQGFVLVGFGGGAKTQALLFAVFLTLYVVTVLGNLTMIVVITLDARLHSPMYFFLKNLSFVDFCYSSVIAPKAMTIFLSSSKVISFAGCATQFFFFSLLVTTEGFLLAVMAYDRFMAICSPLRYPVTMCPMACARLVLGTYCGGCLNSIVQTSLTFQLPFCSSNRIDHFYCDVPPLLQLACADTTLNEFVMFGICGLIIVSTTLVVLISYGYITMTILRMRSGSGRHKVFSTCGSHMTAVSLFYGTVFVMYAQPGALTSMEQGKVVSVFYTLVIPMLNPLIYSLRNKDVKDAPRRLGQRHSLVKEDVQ
# Procedure, shortened: as §1
# UniProt Q8VGV7 = molecular target: T3, UniProt Q8VGV7
# T3 sequence (whole entry): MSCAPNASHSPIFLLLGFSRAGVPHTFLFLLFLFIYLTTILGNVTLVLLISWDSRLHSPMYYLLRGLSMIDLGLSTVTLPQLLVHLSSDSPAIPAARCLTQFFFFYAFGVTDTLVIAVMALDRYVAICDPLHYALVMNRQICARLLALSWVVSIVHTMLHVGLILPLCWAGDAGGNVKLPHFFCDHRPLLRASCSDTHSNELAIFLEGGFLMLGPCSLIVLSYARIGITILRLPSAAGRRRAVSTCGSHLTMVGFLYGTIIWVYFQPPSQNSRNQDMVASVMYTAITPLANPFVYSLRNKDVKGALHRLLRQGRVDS
# Procedure, shortened: as §1
# UniProt Q8VGX3 = molecular target: T4, UniProt Q8VGX3
# T4 sequence (whole entry): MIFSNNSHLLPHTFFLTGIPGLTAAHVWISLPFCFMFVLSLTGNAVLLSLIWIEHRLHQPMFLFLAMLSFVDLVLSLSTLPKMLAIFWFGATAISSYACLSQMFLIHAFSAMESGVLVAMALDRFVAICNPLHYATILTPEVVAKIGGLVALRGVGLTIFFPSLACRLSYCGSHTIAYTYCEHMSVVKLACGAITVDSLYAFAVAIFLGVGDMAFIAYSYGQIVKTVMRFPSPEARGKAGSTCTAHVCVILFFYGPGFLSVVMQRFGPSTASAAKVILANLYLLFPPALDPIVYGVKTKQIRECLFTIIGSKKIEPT
# Procedure, shortened: as §1
# UniProt Q8VGX5 = molecular target: T5, UniProt Q8VGX5
# T5 sequence (whole entry): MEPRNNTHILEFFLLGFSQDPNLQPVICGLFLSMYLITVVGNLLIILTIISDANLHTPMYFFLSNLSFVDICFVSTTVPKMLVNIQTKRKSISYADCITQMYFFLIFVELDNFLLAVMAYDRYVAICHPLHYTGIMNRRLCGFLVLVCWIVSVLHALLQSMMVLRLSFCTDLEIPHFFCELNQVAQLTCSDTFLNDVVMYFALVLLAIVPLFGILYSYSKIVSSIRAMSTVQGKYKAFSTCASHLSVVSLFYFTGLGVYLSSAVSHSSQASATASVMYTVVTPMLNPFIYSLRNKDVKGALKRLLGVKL
# Procedure, shortened: as §1
# UniProt Q8VGZ2 = molecular target: T6, UniProt Q8VGZ2
# T6 sequence (whole entry): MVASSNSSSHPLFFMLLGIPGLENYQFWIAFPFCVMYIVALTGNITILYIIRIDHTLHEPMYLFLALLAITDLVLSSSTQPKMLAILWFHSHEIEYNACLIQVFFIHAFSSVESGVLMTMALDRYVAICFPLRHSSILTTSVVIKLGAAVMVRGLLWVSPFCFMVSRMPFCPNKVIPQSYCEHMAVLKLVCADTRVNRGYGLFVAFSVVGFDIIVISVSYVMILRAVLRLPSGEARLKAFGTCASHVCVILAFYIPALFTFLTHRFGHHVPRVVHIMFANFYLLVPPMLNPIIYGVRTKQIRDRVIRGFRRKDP
# Procedure, shortened: as §1
# UniProt Q8VGZ7 = molecular target: T7, UniProt Q8VGZ7
# T7 sequence (whole entry): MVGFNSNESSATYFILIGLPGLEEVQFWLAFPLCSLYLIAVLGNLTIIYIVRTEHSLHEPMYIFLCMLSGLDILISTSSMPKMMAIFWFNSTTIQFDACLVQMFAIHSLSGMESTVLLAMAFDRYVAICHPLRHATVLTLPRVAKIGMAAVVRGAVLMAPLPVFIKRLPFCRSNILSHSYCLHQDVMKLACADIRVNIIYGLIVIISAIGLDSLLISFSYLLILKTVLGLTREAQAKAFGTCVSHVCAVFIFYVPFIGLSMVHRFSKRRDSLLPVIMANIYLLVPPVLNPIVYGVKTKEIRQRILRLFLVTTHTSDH
# Procedure, shortened: as §1
# UniProt Q8VH16 = molecular target: T8, UniProt Q8VH16
# T8 sequence (whole entry): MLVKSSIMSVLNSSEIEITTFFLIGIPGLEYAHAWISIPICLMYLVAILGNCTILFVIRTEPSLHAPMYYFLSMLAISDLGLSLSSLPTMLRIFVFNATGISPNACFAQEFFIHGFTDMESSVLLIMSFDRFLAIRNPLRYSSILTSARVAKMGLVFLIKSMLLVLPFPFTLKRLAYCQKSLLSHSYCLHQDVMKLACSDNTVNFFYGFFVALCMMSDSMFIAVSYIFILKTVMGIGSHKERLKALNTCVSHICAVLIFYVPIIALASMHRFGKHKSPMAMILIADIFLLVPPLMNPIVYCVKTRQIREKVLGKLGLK
# Procedure, shortened: as §1
# UniProt Q8VH20 = molecular target: T9, UniProt Q8VH20
# T9 sequence (whole entry): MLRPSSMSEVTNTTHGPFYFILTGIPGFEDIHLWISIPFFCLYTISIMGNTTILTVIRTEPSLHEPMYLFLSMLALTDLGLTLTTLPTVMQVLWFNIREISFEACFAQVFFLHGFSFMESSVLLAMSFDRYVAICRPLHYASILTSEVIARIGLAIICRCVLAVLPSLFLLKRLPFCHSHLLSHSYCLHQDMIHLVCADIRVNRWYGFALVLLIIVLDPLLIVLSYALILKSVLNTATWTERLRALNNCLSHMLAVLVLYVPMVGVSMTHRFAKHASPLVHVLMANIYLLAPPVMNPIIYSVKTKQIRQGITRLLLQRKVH
# Procedure, shortened: as §1
# 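Further: active if original authors judged signal statistically different from baseline.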
SMILES,odorant receptor agonist call (UniProt Q8VGL0),odorant receptor agonist call (UniProt Q8VGU3),odorant receptor agonist call (UniProt Q8VGV7),odorant receptor agonist call (UniProt Q8VGX3),odorant receptor agonist call (UniProt Q8VGX5),odorant receptor agonist call (UniProt Q8VGZ2),odorant receptor agonist call (UniProt Q8VGZ7),odorant receptor agonist call (UniProt Q8VH16),odorant receptor agonist call (UniProt Q8VH20)
O=Cc1ccc2c(c1)OCO2,inactive,inactive,inactive,inactive,active,inactive,inactive,inactive,inactive
O=CC=Cc1ccccc1,inactive,inactive,inactive,inactive,inactive,inactive,inactive,inactive,inactive
